We go through 18 molecules from ChEMBL document CHEMBL1147489, “Pi-delocalized beta-carbolinium cations as potential antimalarials” (Bioorg Med Chem Lett, 2004).

In experiment [1] the test system is FM3A. Briefly: In vitro cytotoxic activity tested in mouse mammary tumor FM3A cells. It is filed as functional, cell-based. An outline of the steps:
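Growth-inhibition assay in mouse mammary tumour FM3A cells, used as a model of the host. The value reported is the EC50 for cell growth.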

Experiment [2] has as its system Plasmodium falciparum. Briefly: In vitro antimalarial activity against Plasmodium falciparum FCR3. It is filed as functional, organism-based. An outline of the steps:
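Drug-sensitive P. falciparum FCR-3 strain tested in vitro; antimalarial potency given as EC50 (M).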

The test system of experiment [3] is FM3A. Briefly: Relative activity against FM3A cells and Plasmodium falciparum FCR3. It is filed as functional. In a few lines:
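Selective toxicity calculated as EC50 in FM3A cells divided by EC50 against P. falciparum FCR-3.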

Experiment [4] concerns FM3A. Briefly: In vitro growth inhibitory activity tested in mouse mammary tumor FM3A cells at 3.0E-5 M concentration.

pEC50: −log10 of the molar value.

Regarding `CCOC(=O)c1c2[nH]c3ccccc3c2c(OC)c[n+]1C.Cc1ccc(S(=O)(=O)[O-])cc1`, the pEC50 in experiment [1] is 4.66; in experiment [2], 4.72. The molecule further displayed a Selective toxicity in experiment [3] of 1.2.

In experiment [3], `C=C[C@H]1CN2CC[C@H]1C[C@H]2[C@H](O)c1ccnc2ccc(OC)cc12` [QUININE] gave a Selective toxicity of 910.

As for `COc1ccc2c3cc[n+](CCO)c(C)c3n(C)c2c1.[Br-]`, the pEC50 in experiment [2] was 5.96. The same molecule had a Selective toxicity in experiment [3] of more than 65.

`COc1ccc2c(c1)[nH]c1c(C)[n+](C)ccc12.Cc1ccc(S(=O)(=O)[O-])cc1`: the pEC50 was 4.72 in experiment [1] and 5.96 in experiment [2]. In experiment [3], this molecule gave a Selective toxicity of 17.

`Cc1c2nc3ccccc3c-2ccn1C`: the negative-log EC50 (pEC50) is 4.54 in experiment [1] and 5.32 in experiment [2]. The molecule further displayed a Selective toxicity in experiment [3] of 6.

`CCc1c2[nH]c3ccccc3c2c(OC)c[n+]1C.[I-]` returned a Percent growth in experiment [4] of 63%. In experiment [2], this molecule gave a pEC50 of 6.02. This molecule had a Selective toxicity in experiment [3] of more than 32.

With `C=Cc1c2[nH]c3ccccc3c2c(OC)c[n+]1CC.Cc1ccc(S(=O)(=O)[O-])cc1`, the pEC50 in experiment [1] was 5.00; in experiment [2] it was 6.89. Further, the Selective toxicity in experiment [3] worked out at 77.

`CC1=[N+](C)CCc2c1[nH]c1ccccc21.Cc1ccc(S(=O)(=O)[O-])cc1`: the pEC50 in experiment [2] was 4.80. In experiment [3], this molecule came in with a Selective toxicity of more than 24.

For `C=Cc1c2[nH]c3ccccc3c2c(OC)c[n+]1C.Cc1ccc(S(=O)(=O)[O-])cc1`, the negative logarithm of the EC50 (pEC50) in experiment [1] was 5.08; in experiment [2], 5.96. Further, in experiment [3], the Selective toxicity came to 7.6.

Consider `C=Cc1ncc(OC)c2c1[nH]c1ccccc12`, for which the negative logarithm of the EC50 (pEC50) in experiment [1] was 5.42; in experiment [2], 5.30. Further, the Selective toxicity in experiment [3] is listed as 0.76.

As for `COc1ccc2c3cc[n+](C)c(C)c3n(C)c2c1.Cc1ccc(S(=O)(=O)[O-])cc1`, the pEC50 in experiment [1] is 4.66; in experiment [2], 6.34. Besides, the Selective toxicity in experiment [3] was determined as 48.

With `COc1cnc(C)c2[nH]c3ccccc3c12`, the negative-log EC50 (pEC50) in experiment [1] is 4.74; in experiment [2] it was 4.66. The molecule further showed a Selective toxicity in experiment [3] of 0.82.

Consider `CC1=NCCc2c1[nH]c1ccccc21`, for which the figures for the negative logarithm of the EC50 (pEC50) in experiment [1] and in experiment [2] were 4.35 and 4.74, respectively. For the same molecule, the Selective toxicity in experiment [3] turned out to be 2.1.

Regarding `COc1ccc2c3ccnc(C)c3n(C)c2c1`, the results for the negative logarithm of the EC50 (pEC50) in experiment [1] and in experiment [2] were 4.49 and 4.51, respectively. This molecule also displayed a Selective toxicity in experiment [3] of 1.

As for `COc1ccc2c(c1)[nH]c1c(C)nccc12` [HARMINE], the negative logarithm of the EC50 (pEC50) is 4.74 in experiment [1] and 4.66 in experiment [2]. In experiment [3], the Selective toxicity is given as 0.82.

Take `COc1c[n+](C)c(C)c2[nH]c3ccccc3c12.[I-]`: the pEC50 in experiment [1] is 4.52; in experiment [2] it was 6.43. In addition, the Selective toxicity in experiment [3] was determined as 81.

Consider `C[n+]1ccc2c([nH]c3ccccc32)c1-c1ccccc1.Cc1ccc(S(=O)(=O)[O-])cc1`, for which the pEC50 in experiment [2] was 4.89. The Selective toxicity in experiment [3] was more than 1.8.

`Cc1c2[nH]c3ccccc3c2cc[n+]1C.Cc1ccc(S(=O)(=O)[O-])cc1`: the negative logarithm of the EC50 (pEC50) in experiment [1] was 4.46; in experiment [2], 5.70. Further, the Selective toxicity in experiment [3] is recorded as 18.
